5HT1a ag = human 5-HT1a receptor agonists, primary screen, cell-based, CHO, Ga15 NFAT-bla reporter; AID 567, 2006; activation, % at 10 µM; CHO 5-HT1a Ga15 NFAT-bla reporter, FRET ratio; 0% basal, 100% maximal reference agonist; actives 0.56% (n = 65,000);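 active = activation above the screen-wide mean activation plus 3 SD, cut at about 19% in these data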
S1P1 ag pot = S1P1 agonists and agonism potentiators, primary screen, cell-based, primary and confirmation screens, CRE-bla reporter; S1P1 CRE-bla cells, forskolin, beta-lactamase FRET, potentiator mode; S1P1 agonist co-added at EC20, 2 nM; 100% = saturating reference agonist, 0% = basal; AID 449, 2006; actives 0.57% (n = 56,000); activation, % at 9.5 µM;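 active = activation above a cutoff set at the mean activation of all tested compounds plus 3 SD, cut at about 54% in these data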;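 also: forskolin at 4 µM as EC80 and the EC20 agonist is SEW2871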
Target sequence (P21453 whole entry, looked up): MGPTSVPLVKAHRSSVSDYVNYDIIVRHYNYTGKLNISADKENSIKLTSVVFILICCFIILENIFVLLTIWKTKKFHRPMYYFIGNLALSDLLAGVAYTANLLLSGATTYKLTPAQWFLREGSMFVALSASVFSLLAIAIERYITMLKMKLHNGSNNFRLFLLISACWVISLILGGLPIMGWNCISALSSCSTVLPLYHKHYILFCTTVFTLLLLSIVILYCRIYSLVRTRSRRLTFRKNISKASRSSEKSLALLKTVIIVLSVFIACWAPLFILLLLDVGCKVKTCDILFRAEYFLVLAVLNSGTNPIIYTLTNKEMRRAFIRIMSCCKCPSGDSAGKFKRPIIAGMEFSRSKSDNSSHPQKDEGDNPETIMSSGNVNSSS
5HT1E ag = 5-HT1E receptor agonists, primary screen, cell-based, HTS; actives 0.69% (n = 65,000); AID 574, 2007; activation, % at 6 µM; CHO 5-HT1E Ga15 NFAT-bla reporter, FRET; 0% DMSO wells, 100% control agonist wells;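 active = activation above a set limit, the screen-wide mean activation plus 3 SD, cut at about 8.5% in these data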
HTR1E antagonist = 5-HT1E receptor antagonists, primary screen, cell-based, HTS; 5-hydroxytryptamine receptor 1E (Homo sapiens), P28566; CHO 5-HT1E Ga15 NFAT-bla reporter, FRET, antagonist; inhibition, % at 6 µM; actives 0.99% (n = 65,000);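 active = inhibition above a set limit, the mean inhibition across every tested compound plus 3 SD, cut at about 29% in these data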;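 also: signal is the 460 over 535 nm emission ratio of beta-lactamase substrate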
5-HT1A blocker = human 5-HT1a receptor antagonists, primary screen, cell-based, CHO, Ga15 NFAT-bla reporter. CHO 5-HT1a Ga15 NFAT-bla reporter, antagonist mode. inhibition, % at 10 µM. actives 0.68% (n = 62,000);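 active = inhibition above the mean of all tested compounds plus 3 SD, cut at about 43% in these data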;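 also: receptor stimulated by 5-CT agonist at 100 nM near EC80; beta-lactamase reporter measured by ratiometric fluorescence of a cleavable substrate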
S1P3 agonist = human S1P3 receptor agonists, primary screen, cell-based, primary and confirmation, NFAT-BLA reporter; Sphingosine 1-phosphate receptor 3 (Homo sapiens), Q99500; S1P3 NFAT-BLA reporter cells, agonism, FRET ratio; relative to 1 µM S1P, basal subtracted; activation, % at 4.5 µM; actives 0.1% (n = 60,000);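 active = activation above the screen-wide mean plus 3 SD, cut at about 4.5% in these data, passing the limit was not always enough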
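material = human S1P3 NFAT-BLA reporter CHO cells | schedule = 4 h compound at 37 °C, 2 h substrate at RT | measured by = fluorescent BLA substrate, ex 405 nm, em 460/535 nm ratio | controls = 1 µM S1P reference | replication = primary once, confirmation triplicate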
Large screens that a line does not name were inactive. In the library only some 3% were active in any assay of this set; here they are far more common.

COc1ccc(N2C(=O)C3CCCN3C2c2cccc(OC)c2OC)cc1 (configuration not stated)	5HT1a ag 101
O=C(Nc1cccc(C(F)(F)F)c1)C1CCCN1S(=O)(=O)c1cccc2cccnc12 (configuration not stated)	S1P1 ag pot 71
COc1ccc(C(=O)C(CN2CCOCC2)c2ccccc2)cc1F (configuration not stated)	HTR1E antagonist 39, 5-HT1A blocker 76
COc1ccc(C(c2nnnn2CC2CCCO2)N2CCN(c3cccc(C)c3C)CC2)cc1 (configuration not stated)	none
COc1cccc(-c2cc(C(=O)NCCc3ccccc3)no2)c1	none (no result: S1P1 ag pot, S1P3 agonist)
CCOC(=O)N1CCC(Nc2c(-c3ccc(C)c(C)c3)c(=O)c2=O)CC1	none
CC(C)C[C@H](N)c1nnc(S(=O)(=O)Cc2ccc(F)cc2)o1	HTR1E antagonist 43, 5-HT1A blocker 88
COc1ccccc1-c1nnc2sc(-c3ccc(N(C)C)cc3)nn12	HTR1E antagonist 86.1, 5-HT1A blocker 67.7
O=C(CSc1nc2ccccc2c(=O)n1CC1CCCCC1)N1CCOCC1	none (no result: 5-HT1A blocker)
O=C(CSc1ccc(-c2ccccc2)nn1)N1CCOCC1	none
Nc1nonc1/C(=N/O)N1CCCC1	5HT1a ag 130.4
O=C(Cc1ccccc1)NCc1nc2ccccc2[nH]1	none
CC1(C)CC(=O)c2cc(OCC(=O)NCCCN3CCN(c4ccccc4F)CC3)ccc2O1	5HT1E ag 9.6
CCn1c2ccccc2c2nnc(SCC(=O)NC(CC(C)C)C(=O)OC)nc21 (configuration not stated)	none
CCOc1ccccc1NC(=O)CN(c1ccc(OC)cc1)S(=O)(=O)c1c(C)noc1C	HTR1E antagonist 68
COc1ccc(-c2nnc(SCc3ccccc3F)o2)cc1OC	HTR1E antagonist 29.9
Fc1ccc(Cn2nnnc2CN2CCN(C3CCCC3)CC2)cc1	none
O=C(CN(c1ccccc1)S(=O)(=O)c1ccc(F)cc1)N1CCCCCC1	none
Cc1cccn2c(=O)c3cc(C(=O)NC(C)c4ccccc4)c(=N)n(CCCn4ccnc4)c3nc12 (configuration not stated)	S1P3 agonist 4.7
COc1ccc(C(=O)Nc2ccc(Cl)cc2C(=O)NCc2ccco2)cc1OC	HTR1E antagonist 40.1
CCCn1c(Nc2nc3ccccc3n2C)nc2ccccc21	HTR1E antagonist 54.1, 5-HT1A blocker 59.1
COc1ccc2cc3cc(C(=O)NCCN4CCN(c5ccccc5F)CC4)oc3nc2c1	5HT1E ag 17, 5-HT1A blocker 71
COc1ccc(CCn2c(N)c(C(=O)NCc3ccco3)c3nc4ccccc4nc32)cc1OC	S1P3 agonist 7.3
CCOC(=O)C1=C(N)Oc2cc(C)n(CCc3ccc(OC)c(OC)c3)c(=O)c2C1c1cccnc1 (configuration not stated)	HTR1E antagonist 30
C/C(Cl)=C\Cn1c(N2CCCCCC2)nc2c1c(=O)n(C)c(=O)n2C	HTR1E antagonist 35
O=C(NCc1ccco1)c1cccc2c1C(=O)N(C1CCCCC1)C2	HTR1E antagonist 30
CC1=CC(C)(C)Nc2ccc(OC(=O)CN3C(=O)CCC3=O)cc21	none
C=CCn1c(N)cc(=O)nc1SCC(=O)NC(C)c1ccccc1 (configuration not stated)	none (no result: S1P1 ag pot)
N#Cc1nc(-c2ccco2)oc1NCCc1ccccc1	none
CCn1nnc(-c2ccccc2NC(=O)c2ccc(-n3cnnn3)cc2)n1	none
CCCn1c(NCc2ccco2)nc2ccccc21	none
CCOc1ccc(-c2nc(C#N)c(N3CCCCCC3)o2)cc1	none
CNc1nc(SCc2ccccc2)nc(N2CCOCC2)n1	HTR1E antagonist 33.1
Fc1cccc(Cl)c1-c1nnc2ccc(N3CCOCC3)nn12	none (no result: S1P1 ag pot)
CCCCCC(=O)O[C@]1(C(C)=O)CC[C@H]2[C@@H]3CCC4=CC(=O)CC[C@]4(C)[C@H]3CC[C@@]21C	none (no result: 5-HT1A blocker)
CC(C)CNc1nc2c(c(=O)n(C)c(=O)n2C)n1Cc1cccc(Br)c1	none (no result: 5-HT1A blocker)
Cn1c2ccccc2c2nnc(SCN3C(=O)c4ccccc4C3=O)nc21	none
CCCOC(=O)c1ccc(Nc2cc(C)nc3ncnn23)cc1	5HT1a ag 105
FC(F)(F)c1cccc(N2Cc3ccccc3C2)c1	5HT1E ag 10.8
CN(C)c1ccc(-c2nn3c(-c4ccccc4Cl)nnc3s2)cc1	HTR1E antagonist 75.3, 5-HT1A blocker 44.8
CCOc1ccccc1NC(=O)CSc1nccn1-c1ccccc1	none
Cc1ccc(S(=O)(=O)C(C#N)c2nc3ccccc3nc2N2CCCCC2)cc1 (configuration not stated)	none (no result: S1P1 ag pot, S1P3 agonist)
Cc1[nH]c2ccc(Br)cc2c(=O)c1CN1CCCCC1	5HT1a ag 104
CCc1cc2c(=O)n(Cc3ccco3)c(SCc3c(C)noc3C)nc2s1	none
COc1ccccc1NC(=O)CSc1nnc(-c2ccncc2)n1CC1CCCO1 (configuration not stated)	5HT1a ag 37.2
O=C(CN1C(=O)CC(c2ccccc2)=Nc2ccccc21)NCc1ccco1	HTR1E antagonist 31.5
Cc1cc(C(=O)Nc2sc(C)c(-c3ccc(F)cc3)c2C(N)=O)no1	S1P1 ag pot 101.6
COc1cccc(-c2nc(CS(=O)CC(=O)NCc3ccccc3)c(C)o2)c1 (configuration not stated)	none
O=C(CCc1nc(-c2ccccc2F)no1)Nc1ccc(Oc2ccccc2)cc1	S1P1 ag pot 127.5
c1ccc(Cn2nnc3c(N4CCc5ccccc5C4)ncnc32)cc1	5HT1a ag 95.5
